Reference: ChEMBL document CHEMBL1817571, “Design and synthesis of new prostaglandin D₂ receptor antagonists” (Bioorg Med Chem, 2011)

How the values were obtained:
[1] = target: Prostaglandin E2 receptor EP2 subtype (Mus musculus, UniProt Q62053); assay: Displacement of [3H]PGE2 from mouse prostaglandin EP2 receptor expressed in CHO cells after 60 mins by liquid scintillation counting; type: cell-based
How it was run: (§1)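 Membranes came from CHO cells stably expressing mEP1, EP2, EP3 or EP4. They were incubated with 2.5 nM [3H]PGE2 and graded test concentrations in 10 mM KH2PO4–KOH (1 mM EDTA, 10 mM MgCl2, 100 mM NaCl, pH 6.0) at room temperature, 20 min for EP1 and 60 min for EP2–4. Reactions were filtered on GF/B, washed with ice-cold buffer, and counted by scintillation. IC50 came by regression, with Ki via Cheng–Prusoff.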

[2] = target: T1, Prostaglandin E2 receptor EP3 subtype (Mus musculus, UniProt P30557); assay: Displacement of [3H]PGE2 from mouse prostaglandin EP3alpha receptor expressed in CHO cells after 60 mins by liquid scintillation counting; type: cell-based; how it was run: as §1
T1 sequence (P30557 whole entry): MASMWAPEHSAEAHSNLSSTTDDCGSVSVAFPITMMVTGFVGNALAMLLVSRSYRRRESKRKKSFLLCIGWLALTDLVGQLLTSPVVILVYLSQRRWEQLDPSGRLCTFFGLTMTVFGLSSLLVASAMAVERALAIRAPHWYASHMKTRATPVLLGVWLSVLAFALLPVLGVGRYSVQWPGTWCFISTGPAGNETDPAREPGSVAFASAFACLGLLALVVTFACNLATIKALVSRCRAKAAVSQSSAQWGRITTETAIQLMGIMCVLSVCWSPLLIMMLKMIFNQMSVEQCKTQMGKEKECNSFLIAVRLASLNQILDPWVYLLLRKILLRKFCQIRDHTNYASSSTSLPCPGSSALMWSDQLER

[3] = target: Prostaglandin E2 receptor EP4 subtype (Mus musculus, UniProt P32240); assay: Displacement of [3H]PGE2 from mouse prostaglandin EP4 receptor expressed in CHO cells after 60 mins by liquid scintillation counting; type: cell-based; how it was run: as §1
[4] = target: T2, Prostaglandin D2 receptor (Mus musculus, UniProt P70263); assay: Antagonist activity at mouse prostanoid DP receptor expressed in CHO cells assessed as inhibition of PGD2-induced intracellular cAMP production; type: functional, cell-based
T2 sequence (P70263 whole entry): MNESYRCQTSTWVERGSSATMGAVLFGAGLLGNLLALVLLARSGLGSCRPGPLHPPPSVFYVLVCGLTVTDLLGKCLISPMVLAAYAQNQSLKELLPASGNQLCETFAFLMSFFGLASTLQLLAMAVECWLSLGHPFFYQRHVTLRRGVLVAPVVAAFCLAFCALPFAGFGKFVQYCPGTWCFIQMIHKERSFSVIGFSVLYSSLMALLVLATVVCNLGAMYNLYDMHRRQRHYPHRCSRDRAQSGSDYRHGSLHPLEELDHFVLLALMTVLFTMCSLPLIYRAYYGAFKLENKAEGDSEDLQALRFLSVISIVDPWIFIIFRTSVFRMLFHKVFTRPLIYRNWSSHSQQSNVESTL
How it was run: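 CHO-mDP cells were seeded at 1×10^5 cells/well and grown 2 days. They were preincubated about 10 min at 37 °C in MEM with 2 µM diclofenac, then about 10 min in MEM with 0.1% BSA, 1 mM IBMX and 2 µM diclofenac. Test compounds at various concentrations plus 10 nM PGD2 were then added for 10 min at 37 °C. Reactions were stopped with 10% TCA, extracted with tri-n-octylamine/chloroform, and cAMP was measured by EIA.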

[5] = target: Prostaglandin F2-alpha receptor (Mus musculus, UniProt P43117); assay: Displacement of [3H]PGF2alpha from mouse prostanoid FP receptor expressed in CHO cells after 60 mins by liquid scintillation counting; type: cell-based
How it was run: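 CHO-mFP membranes were incubated with 2.5 nM [3H]PGF2α and varied test concentrations in 10 mM KH2PO4–KOH, 1 mM EDTA, 10 mM MgCl2, 100 mM NaCl, pH 6.0, for 60 min at room temperature. Samples were then filtered on GF/B, washed with ice-cold phosphate/NaCl buffer, and counted by scintillation. IC50 came from the regression curve, and Ki = IC50/(1+[L]/Kd).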

[6] = AUClast in rat at 1 mg/kg, iv; type: ADME, organism-based; parameters: time 0 - last, dose 1 mg/kg, route intravenous; conditions: plasma
How it was run: (§2)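 Fasted male rats (n = 3) received 1 mg/kg iv or 10 mg/kg po. Jugular vein blood was drawn with a heparinized syringe at pre-dose and 2 (iv only), 5, 15 and 30 min, and 1, 2, 4, 6 and 8 h. Plasma was obtained by centrifugation at 4 °C and stored at −80 °C. AUC, Cmax, T1/2, Vss and CL came from the plasma concentration–time course. BA was derived from dose-normalized AUCpo/AUCiv.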

[7] = AUClast in rat at 10 mg/kg, po; type: ADME, organism-based; parameters: dose 10 mg/kg, route oral, time 0 - last; conditions: plasma; how it was run: as §2
[8] = Total clearance in rat at 1 mg/kg, iv; type: ADME, organism-based; parameters: dose 1 mg/kg, route intravenous; conditions: in vivo; how it was run: as §2
[9] = Cmax in rat at 10 mg/kg, po; type: ADME, organism-based; parameters: dose 10 mg/kg, route oral; conditions: in vivo; how it was run: as §2
[10] = Half life in rat at 1 mg/kg, iv; type: ADME, organism-based; parameters: dose 1 mg/kg, route intravenous; conditions: in vivo; how it was run: as §2
[11] = Half life in rat at 10 mg/kg, po; type: ADME, organism-based; parameters: dose 10 mg/kg, route oral; conditions: in vivo; how it was run: as §2
[12] = Volume of distribution at steady state in rat at 1 mg/kg, iv; type: ADME, organism-based; parameters: dose 1 mg/kg, route intravenous; conditions: in vivo, read-out: Vdss; how it was run: as §2
[13] = Oral bioavailability in rat at 10 mg/kg; type: ADME, organism-based; conditions: in vivo; how it was run: as §2
[14] = target: T2, Prostaglandin D2 receptor; assay: Displacement of [3H]PGD2 from mouse prostanoid DP receptor expressed in CHO cells after 20 mins by liquid scintillation counting
[15] = target: T3, Prostaglandin E2 receptor EP1 subtype (Mus musculus, UniProt P35375); assay: Displacement of [3H]PGE2 from mouse prostaglandin EP1 receptor expressed in CHO cells after 20 mins by liquid scintillation counting
T3 sequence (P35375 whole entry): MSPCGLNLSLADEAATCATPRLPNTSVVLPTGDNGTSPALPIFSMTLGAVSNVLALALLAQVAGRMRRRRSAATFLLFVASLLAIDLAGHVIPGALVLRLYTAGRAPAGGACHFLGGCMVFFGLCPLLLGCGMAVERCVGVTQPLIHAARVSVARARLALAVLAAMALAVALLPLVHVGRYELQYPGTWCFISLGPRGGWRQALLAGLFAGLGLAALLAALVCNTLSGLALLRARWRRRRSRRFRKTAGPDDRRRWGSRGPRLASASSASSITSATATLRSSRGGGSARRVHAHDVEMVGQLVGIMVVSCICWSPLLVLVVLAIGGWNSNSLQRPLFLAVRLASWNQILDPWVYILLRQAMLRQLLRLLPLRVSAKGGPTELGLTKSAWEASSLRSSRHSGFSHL

[16] = target: Prostacyclin receptor (Homo sapiens, UniProt P43119); assay: Displacement of [3H]Iloprost from human prostanoid IP receptor expressed in CHO cells after 30 mins by liquid scintillation counting
[17] = target: T4, Thromboxane A2 receptor (Homo sapiens, UniProt P21731); assay: Displacement of [3H]-SQ29548 from human prostanoid TP receptor expressed in CHO cells after 30 mins by liquid scintillation counting
T4 sequence (P21731 whole entry): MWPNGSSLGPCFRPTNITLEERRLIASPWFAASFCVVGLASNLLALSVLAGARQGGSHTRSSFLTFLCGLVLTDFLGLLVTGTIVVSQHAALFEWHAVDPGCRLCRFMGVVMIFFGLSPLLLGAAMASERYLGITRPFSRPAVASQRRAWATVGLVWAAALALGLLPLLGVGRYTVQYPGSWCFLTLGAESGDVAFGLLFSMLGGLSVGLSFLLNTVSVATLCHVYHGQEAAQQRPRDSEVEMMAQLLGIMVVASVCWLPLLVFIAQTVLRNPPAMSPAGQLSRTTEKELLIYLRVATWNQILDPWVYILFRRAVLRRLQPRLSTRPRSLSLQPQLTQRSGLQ

Chain of Prostaglandin E2 receptor EP4 subtype (P32240 whole entry): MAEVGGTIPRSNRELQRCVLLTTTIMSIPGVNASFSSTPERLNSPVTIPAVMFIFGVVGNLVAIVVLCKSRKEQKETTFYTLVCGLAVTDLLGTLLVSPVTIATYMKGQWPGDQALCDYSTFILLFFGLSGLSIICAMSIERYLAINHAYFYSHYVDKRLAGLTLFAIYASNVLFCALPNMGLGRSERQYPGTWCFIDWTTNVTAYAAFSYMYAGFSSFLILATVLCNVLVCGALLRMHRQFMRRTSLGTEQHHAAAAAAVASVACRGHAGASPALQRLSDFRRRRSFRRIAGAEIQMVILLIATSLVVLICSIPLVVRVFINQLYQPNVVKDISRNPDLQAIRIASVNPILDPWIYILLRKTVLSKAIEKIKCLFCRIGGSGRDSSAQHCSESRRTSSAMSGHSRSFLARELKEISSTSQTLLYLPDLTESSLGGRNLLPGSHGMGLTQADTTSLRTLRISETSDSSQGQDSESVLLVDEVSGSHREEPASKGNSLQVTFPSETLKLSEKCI
Chain of Prostacyclin receptor (P43119 whole entry): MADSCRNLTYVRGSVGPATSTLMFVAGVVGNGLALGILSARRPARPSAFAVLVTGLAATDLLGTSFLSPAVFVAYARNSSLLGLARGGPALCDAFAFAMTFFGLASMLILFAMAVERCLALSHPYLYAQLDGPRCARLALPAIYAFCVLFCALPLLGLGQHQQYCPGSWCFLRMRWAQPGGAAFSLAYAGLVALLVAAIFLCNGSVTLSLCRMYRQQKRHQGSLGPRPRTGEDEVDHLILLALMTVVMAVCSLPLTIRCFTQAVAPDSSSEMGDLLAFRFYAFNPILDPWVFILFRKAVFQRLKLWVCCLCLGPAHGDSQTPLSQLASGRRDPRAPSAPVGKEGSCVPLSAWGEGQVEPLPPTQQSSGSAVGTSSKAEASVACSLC
Chain of Prostaglandin E2 receptor EP2 subtype (Q62053 whole entry): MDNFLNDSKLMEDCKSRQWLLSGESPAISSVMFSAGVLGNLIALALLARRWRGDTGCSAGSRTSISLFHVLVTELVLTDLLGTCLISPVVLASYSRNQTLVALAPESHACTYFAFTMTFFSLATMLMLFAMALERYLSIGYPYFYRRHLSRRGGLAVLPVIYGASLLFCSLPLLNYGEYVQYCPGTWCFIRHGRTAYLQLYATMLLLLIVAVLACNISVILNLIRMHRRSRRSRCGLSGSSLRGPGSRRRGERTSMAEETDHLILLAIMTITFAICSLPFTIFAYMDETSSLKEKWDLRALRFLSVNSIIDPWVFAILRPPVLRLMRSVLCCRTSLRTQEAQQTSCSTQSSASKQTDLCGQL
Chain of Prostaglandin F2-alpha receptor (P43117 whole entry): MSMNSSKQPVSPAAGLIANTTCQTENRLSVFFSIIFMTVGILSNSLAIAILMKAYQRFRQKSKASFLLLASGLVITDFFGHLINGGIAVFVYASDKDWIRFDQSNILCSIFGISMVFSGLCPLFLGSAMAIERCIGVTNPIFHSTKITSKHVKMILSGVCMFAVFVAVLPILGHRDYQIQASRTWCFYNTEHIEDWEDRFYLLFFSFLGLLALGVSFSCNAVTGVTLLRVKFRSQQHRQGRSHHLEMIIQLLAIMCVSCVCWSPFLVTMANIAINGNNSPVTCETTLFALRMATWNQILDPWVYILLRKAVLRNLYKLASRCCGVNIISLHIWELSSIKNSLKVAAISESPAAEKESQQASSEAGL

Ki [1]: 170 nM
Ki [2]: > 10000 nM
Ki [3]: > 10000 nM
IC50 [4]: 4.6 nM
Ki [5]: > 10000 nM
AUC(0-t) [6]: 4600 ng·h/mL
AUC(0-t) [7]: 28800 ng·h/mL
clearance [8]: 3.3 mL/min/kg
Cmax [9]: 8700 ng/mL
half-life [10]: 3.1 h
half-life [11]: 5.2 h
Vd [12]: 0.61 L/kg
bioavailability [13]: 62%
Ki [14]: 31 nM
Ki [15]: > 10000 nM
Ki [16]: 2600 nM
Ki [17]: > 10000 nM
Structure (SMILES): Cc1ccc(CC(=O)O)cc1NC(=O)c1ccc(OC[C@@H]2CN(C)c3ccccc3O2)cc1C
